The test system of data set [1] is Vero. Nature of the data set: Cytotoxicity against african green monkey Vero cells at 20 ug/mL after 48 hrs by neutral red assay. The format is cell-based. The following applies: chlorocebus sabaeus. An outline of the steps:
(§1)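 Vero kidney fibroblasts seeded at 25,000 cells/well and grown 24 h, then exposed to samples up to 20 µg/ml for 48 h. Viable cells measured by neutral red assay. IC50 taken from growth-inhibition vs concentration curves. DMSO served as vehicle control.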

Data set [2] has as its system Aspergillus fumigatus. Nature of the data set: Fungicidal activity against Aspergillus fumigatus ATCC 90906. The format is functional.
Data set [3] can be described thus: Cytotoxicity against african green monkey Vero cells after 48 hrs by neutral red assay. The following applies: chlorocebus sabaeus, read-out: TC50. Format: cell-based. An outline of the steps: as §1
Data set [4] is described as follows: Cytotoxicity against african green monkey Vero cells. Format: cell-based. The following applies: chlorocebus sabaeus, read-out: TC50 (the source's name). In short, it runs like this:
as §1

The subject of data set [5] is Aspergillus fumigatus. Nature of the data set: Antifungal activity against Aspergillus fumigatus ATCC 90906 assessed as inhibition of fungal growth by alamar blue assay. Format: functional, organism-based. The following applies: Aspergillus fumigatus, ATCC 90906; read-out: IC50. An outline of the steps:
(§2)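 Broth microdilution modified from NCCLS. DMSO stocks serially diluted in saline and plated in duplicate. Inoculum set by 0.5 McFarland standard. Media: C. albicans in SDB or RPMI 1640; C. neoformans in SDB; A. fumigatus in RPMI-1640 + 5% Alamar Blue. Highest final concentration 20 µg/mL. Plates read before and after incubation by fluorescence 544ex/590em (A. fumigatus) or OD 630 nm. IC50 from percent growth vs concentration.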
(Alamar Blue is a resazurin reagent that responds to reducing activity.)

Data set [6] has as its system Candida albicans. The data set can be described thus: Antifungal activity against Candida albicans ATCC 90028 by microscopy. The format is functional. An outline of the steps:
(§3)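 Modified NCCLS microdilution. Samples in DMSO serially diluted in saline and tested in duplicate against inocula standardized to 0.5 McFarland. Broths: C. albicans SDB or RPMI 1640; C. neoformans SDB; A. fumigatus YM broth. Highest final concentration 20 µg/mL. MIC read visually as the lowest concentration with no detectable growth (for Alamar Blue wells, no blue-to-pink change).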

For data set [7], the system named is Aspergillus fumigatus. Nature of the data set: Antifungal activity against Aspergillus fumigatus ATCC 90906 by microscopy. Format: functional. In short, it runs like this: as §3
Data set [8] relates to Candida albicans. Nature of the data set: Fungicidal activity against Candida albicans ATCC 90028. The format is functional.
Data set [9] relates to Cryptococcus neoformans. Nature of the data set: Antifungal activity against Cryptococcus neoformans ATCC 90113 assessed as inhibition of fungal growth by alamar blue assay. Format: functional, organism-based. In short, it runs like this:
as §2

Data set [10] deals with Cryptococcus neoformans. Nature of the data set: Fungicidal activity against Cryptococcus neoformans ATCC 90113. Format: functional.
The subject of data set [11] is Aspergillus fumigatus. The data set can be described thus: Fungicidal activity against Aspergillus fumigatus ATCC 90906 at 20 ug/mL. Format: functional, organism-based.
Data set [12] deals with Candida albicans. Nature of the data set: Antifungal activity against Candida albicans ATCC 90028 assessed as inhibition of fungal growth at 20 ug/mL by alamar blue assay. Format: functional, organism-based. An outline of the steps:
as §2

The subject of data set [13] is Aspergillus fumigatus. Nature of the data set: Antifungal activity against Aspergillus fumigatus ATCC 90906 assessed as inhibition of fungal growth at 20 ug/mL by alamar blue assay. Format: functional, organism-based. In short, it runs like this: as §2
Data set [14] concerns Candida albicans. Nature of the data set: Fungicidal activity against Candida albicans ATCC 90028 at 20 ug/mL. The format is functional, organism-based.
In data set [15] the test system is Cryptococcus neoformans. The data set can be described thus: Antifungal activity against Cryptococcus neoformans ATCC 90113 assessed as inhibition of fungal growth at 20 ug/mL by alamar blue assay. The format is functional, organism-based. In short, it runs like this:
as §2

The subject of data set [16] is Candida albicans. The data set can be described thus: Antifungal activity against Candida albicans ATCC 90028 at 20 ug/mL by microscopy. Format: functional, organism-based. An outline of the steps:
as §3

Data set [17] deals with Cryptococcus neoformans. The data set can be described thus: Antifungal activity against Cryptococcus neoformans ATCC 90113 at 20 ug/mL by microscopy. The format is functional, organism-based. In short, it runs like this: as §3
For data set [18], the system named is Cryptococcus neoformans. The data set can be described thus: Fungicidal activity against Cryptococcus neoformans ATCC 90113 at 20 ug/mL. The format is functional, organism-based.
Data set [19] relates to Aspergillus fumigatus. The data set can be described thus: Antifungal activity against Aspergillus fumigatus ATCC 90906 at 20 ug/mL by microscopy. The format is functional, organism-based. In short, it runs like this: as §3
Data set [20] relates to Candida albicans. Nature of the data set: Antifungal activity against Candida albicans ATCC 90028 assessed as inhibition of fungal growth by alamar blue assay. Format: functional, organism-based. An outline of the steps: as §2
Data set [21] relates to Cryptococcus neoformans. The data set can be described thus: Antifungal activity against Cryptococcus neoformans ATCC 90113 by microscopy. The format is functional. An outline of the steps: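 Modified NCCLS microdilution. Samples in DMSO serially diluted in saline and tested in duplicate against inocula standardized to 0.5 McFarland. Highest final concentration 20 µg/mL. MIC read visually as the lowest concentration with no detectable growth (for Alamar Blue wells, no blue-to-pink change).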

Data set [22] has as its system Cryptococcus neoformans. Nature of the data set: Antifungal activity against Cryptococcus neoformans at 20 ug/mL.

Values after ≈ are worked out from the molar mass of the structure shown. Active and inactive are the calls of the source. The rule behind the calls is not given here. Where only a bound is given, the exact number is not on record here.

As for `C[n+]1cccc(Nc2ccccc2)c1.[I-]`, the Activity result in data set [1] is listed as “Non-toxic”.
Broadly, the MFC is the lowest tested concentration that kills the fungus rather than only halting it. One may read the IC50 as the midpoint of a concentration-inhibition curve. The term MIC denotes the lowest concentration that inhibits growth of the organism. For the molecule `C[C@@H]1[C@H](O)[C@@H](C)/C=C/C=C/C=C/C=C/C=C/C=C/C=C/[C@H](O[C@@H]2O[C@H](C)[C@@H](O)[C@H](N)[C@@H]2O)C[C@@H]2O[C@](O)(C[C@@H](O)C[C@@H](O)[C@H](O)CC[C@@H](O)C[C@@H](O)CC(=O)O[C@H]1C)C[C@H](O)[C@H]2C(=O)O` [AMPHOTERICIN B], the MFC in data set [2] worked out at 5 µg/mL (≈ 5.41 µM); in data set [8], 1.3 µg/mL (≈ 1.41 µM); in [10], 1 µg/mL (≈ 1.08 µM). In [3], the CC50 at 48 h turned out to be 7.6 µg/mL (≈ 8.22 µM). For the same molecule, in data set [4], the CC50 was determined as 7.6 µg/mL (≈ 8.22 µM). The IC50 was determined as 0.7 µg/mL (≈ 0.758 µM) in data set [5] and 1.3 µg/mL (≈ 1.41 µM) in data set [9]. Moreover, the MIC in data set [6] came out at 0.6 µg/mL (≈ 0.649 µM); in data set [7], 1.3 µg/mL (≈ 1.41 µM).
For the molecule `C[n+]1cc(Nc2ccc(Cl)cc2)cc2ccccc21.[I-]`, the outcome in data set [11], in data set [14], in [16], in data set [17], in data set [18] and in data set [19] was inactive. The inhibition result in [12], in [13] and in [15] was “inactive” throughout. Moreover, the Activity entry in data set [1] is given as “Non-toxic”.
With `C[n+]1cc(Nc2ccccc2Cl)cc2ccccc21.[I-]`, the result in data set [11], in [14], in data set [16], in data set [17], in data set [18] and in data set [19] was inactive. Moreover, the inhibition result in [12], in data set [13] and in data set [15] was “inactive” throughout. In [1], the Activity result was “Non-toxic”.
On to `C[n+]1cc(Nc2cccc(Cl)c2)cc2ccccc21.[I-]`, for which the result in [11], in [14], in data set [16], in data set [17], in [18] and in [19] was inactive. Besides, the inhibition entry in data set [12], in data set [13] and in [15] was “inactive” throughout. For the same molecule, the Activity result in data set [1] was “Non-toxic”.
`C[n+]1cccc(N(CCCCCC2CCCCC2)c2ccccc2)c1.[I-]`: the IC50 in [20] is 8.3 µg/mL; in [5] it was 19.7 µg/mL; in [9], 1.5 µg/mL. The outcome in [11], in data set [14], in data set [16] and in data set [19] was inactive. Further, the inhibition entry in [12] was “inactive”. Also, the CC50 at 48 h in data set [3] is above 10 µg/mL. Besides, the MIC in data set [6] was 20 µg/mL; in data set [21], 2.5 µg/mL. This molecule yielded an MFC in [10] of 2.5 µg/mL.
Turning to `C[n+]1c2ccccc2cc2[n-]c3ccccc3c21` [CRYPTOLEPINE], in data set [20], the IC50 stood at 20 µg/mL (≈ 86.1 µM). Further, the minimal inhibitory concentration (MIC) in data set [22] turned out to be 12.5 µg/mL (≈ 53.8 µM); in data set [21], 20 µg/mL (≈ 86.1 µM). In addition, the CC50 in [4] was found to be 3.2 µg/mL (≈ 13.8 µM).
For `C[n+]1cc(Nc2ccccc2)cc2ccccc21.[I-]`, the result in data set [11], in data set [14], in data set [16], in data set [17], in data set [18] and in data set [19] was inactive. Further, the inhibition entry in [12], in data set [13] and in [15] was “inactive” throughout. The Activity result in data set [1] is reported as “Non-toxic”.
As to `C[n+]1cccc(N(CCCCCC2CCCCC2)c2cccc(C#N)c2)c1.[I-]`, the inhibition result in data set [12] and in data set [13] was “inactive” in each case. Moreover, the CC50 at 48 h in data set [3] is above 10 µg/mL. The result in data set [14] and in data set [16] was inactive. The molecule also came in with a minimum inhibitory concentration (MIC) in [21] of 5 µg/mL. The IC50 in data set [9] was 3.5 µg/mL. This molecule showed an MFC in [10] of 5 µg/mL.
For the molecule `C[n+]1cccc(N(CCCCCC2CCCCC2)c2ccc(F)cc2)c1.[I-]`, the IC50 in data set [20] came to 9.6 µg/mL; in data set [9], 1.4 µg/mL. The outcome in data set [11], in data set [14], in data set [16] and in [19] was inactive. The inhibition entry in data set [12] and in data set [13] was “inactive” each time. Besides, in data set [3], the CC50 at 48 h was above 10 µg/mL. Further, the minimal inhibitory concentration (MIC) amounted to 20 µg/mL in data set [6] and 2.5 µg/mL in data set [21]. In addition, the MFC in data set [10] was found to be 2.5 µg/mL.
